# Compounds with a hit are over-represented: about 2.9% of the library has one in this group of screens.
# CHO-K1 Ca antag = M1 antagonist counterscreen hit in parental CHO-K1 cells. 360,000 compounds, 0.6% hits. inhibition, % at 3 µM. ATP-induced calcium, Fluo-8 fluorescence. AID 602250;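 active means inhibition above a per-plate cutoff, the plate's mean sample inhibition plus 3 SD, cut at about 24% in these data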;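 further: 0% = DMSO plus EC80 ATP and 100% = DMSO alone without ATP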
# OX1R antag-1 = blocks the human orexin 1 receptor. 330,000 compounds, 1.8% hits. inhibition, % at 6.6 µM. OX1R-expressing cells, FRET antagonist read-out. AID 485270; in the data active means inhibition mostly above about 38%, no sharp cut-off; inactive means mostly below about 40%;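 further: 0% = agonist challenge alone and 100% = reference antagonist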
# Target sequence (O43613 whole entry, looked up): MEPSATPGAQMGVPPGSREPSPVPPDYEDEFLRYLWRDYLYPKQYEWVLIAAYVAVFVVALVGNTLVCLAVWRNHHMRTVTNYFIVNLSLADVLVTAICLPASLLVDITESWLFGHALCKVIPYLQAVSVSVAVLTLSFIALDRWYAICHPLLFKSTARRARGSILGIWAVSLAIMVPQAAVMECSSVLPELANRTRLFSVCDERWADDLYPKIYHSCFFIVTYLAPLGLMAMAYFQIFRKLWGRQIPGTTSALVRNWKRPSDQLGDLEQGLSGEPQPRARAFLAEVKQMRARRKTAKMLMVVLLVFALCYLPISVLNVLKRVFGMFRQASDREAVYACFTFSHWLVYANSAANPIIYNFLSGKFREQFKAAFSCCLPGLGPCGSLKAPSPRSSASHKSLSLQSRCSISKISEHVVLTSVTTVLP
# CHO parental Ca = counter-screen for OX1R antagonists: effect in parental CHO cells. 330,000 compounds, 0.63% hits. AID 463079. parental CHO-K1, ATP-induced calcium, Fluo-8 fluorescence. inhibition, % at 5.6 µM;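 active means inhibition above that plate's mean sample inhibition plus 3 SD, cut at about 26% in these data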;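 further: 0% = ATP-challenged DMSO wells and 100% = DMSO wells without ATP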
#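 Material – parental CHO cells · Reagent – ATP stimulus · Compound – single nominal dose of 5.6 µM per compound · Detection – Fluo-8 fluorescence · Read-out basis – percent inhibition of calcium signal · Controls – ATP-challenged DMSO wells low, unchallenged DMSO wells high · Repeats – no replicates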
# M1 PAM parental = nonselective activator or artifact in parental CHO-K1 calcium assay. ATP EC20, Fluo-8 calcium fluorescence; 0% at ATP EC20, 100% at ATP max. activation, % at 3 µM. 360,000 compounds, 0.02% hits. AID 602247;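 active means activation above the run cutoff, the mean activation of all test compounds plus 3 SD, cut at about 40% in these data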;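 further: peak over basal fluorescence ratio in a 140 s read after ATP addition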
# OX1R antag-2 = human HCRTR1 antagonism; O43613; CHO/OX1R cells, Fluo-8 calcium fluorescence, orexin A; inhibition, % at 5 µM; 330,000 compounds, 0.43% hits; AID 434989;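 active means inhibition above its plate's threshold, mean inhibition of all tested compounds on the plate plus 3 SD, cut at about 37% in these data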;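 further: 0% = orexin A challenge wells and 100% = SB-334867-A antagonist wells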
# M1 ag parental = M1 agonist counterscreen hit in parental CHO-K1 cells; Fluo-8 calcium fluorescence; scaled to maximal ATP response, vehicle zero; activation, % at 3 µM; 360,000 compounds, 0.48% hits; AID 602248; in the data active means activation above about 15%;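 further: untransfected CHO-K1 host cells lacking M1 receptor as counterscreen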
# Numbers without * were called inactive; . = no result shown.
SMILES,CHO-K1 Ca antag,OX1R antag-1,CHO parental Ca,M1 PAM parental,OX1R antag-2,M1 ag parental
COc1cccc(C(=O)OCC(=O)NCCC2=CCCCC2)c1,7.6,1.6,-14.6,-17.9,-15.7,-0.1
Cc1ccccc1C(=O)Oc1cccc(Nc2ncnc3ccccc23)c1,17.8,80.8*,60.6*,2.1,54.6*,8.3
O=Cc1cn(-c2ccccc2)nc1-c1ccccc1,-12.8,-1.5,0.2,16.3,10.2,0.6
CNCCOc1ccccc1OC(C)C,8.0,14.0,-3.2,-9.9,3.1,-0.3
CN(C)C(=O)c1cccc(-c2cccc(-c3nc(C(=O)NCc4ccccc4)cc4c3[C@@H](CCO)N(S(=O)C(C)(C)C)C4)c2)c1 (some centres undefined),24.8*,.,.,-8.5,.,5.1
Cc1cnc(NC(=O)c2sc(Nc3ccccc3)nc2N)o1,-2.7,1.8,-13.7,10.4,-13.7,0.2
O=[N+]([O-])c1c(Nc2cccc(O)c2)cc(Cl)c2nonc12,19.3,94.3*,43.0*,19.6,46.9*,-0.3
O=C(CN1CCOCC1)Nc1cc(C(F)(F)F)ccc1Cl,-9.6,15.0,-1.4,-8.6,-3.6,3.2
O=C(NCc1ccco1)/C(=C/C=C\c1ccccc1)NC(=O)c1ccc(Br)o1,14.9,11.5,-5.4,13.7,-3.5,17.9*
Cc1nc2ccc(NC(=O)c3cc(S(=O)(=O)N(C)c4ccccc4)ccc3Cl)cc2s1,21.6,40.2,39.3,3.0,14.4,14.9
N#Cc1ccc(-c2ccc(OCC(=O)Nc3cccnc3)cc2)cc1,11.6,.,.,-19.7,.,17.7*
Cc1ccc(CNC(=O)CSc2ccc(-c3cccs3)nn2)cc1,-6.6,50.7*,-21.6,-5.8,-0.1,0.2
CCOC(=O)[C@H]1[C@H]2COc3cc(OC)ccc3[C@@H]2N2C(=O)c3cc(OC)c(OC)cc3NC(=O)[C@@]12C,-1.6,12.2,-13.1,-8.5,-8.7,-0.3
CC1=NNC(=O)C1C(c1cccc(O)c1)C(C#N)C#N (centres undefined),28.8*,2.8,-3.5,-22.7,-0.4,0.5
CCCCN(CC(=O)NCCOC)C(=O)Cn1nnc2ccccc21,-2.5,14.9,-1.0,13.3,-5.1,-0.1
COc1ccc(N2CCc3c(C)nc4c(OC)cc(OC)cc4c32)cc1,-12.4,52.9,-10.0,15.3,-16.7,1.8
CN(c1cccc(NC(=O)c2ccc(N(C)S(=O)(=O)c3ccccc3)cc2)c1)S(C)(=O)=O,24.3*,21.2,62.1*,-11.8,67.4*,16.3*
COc1ccc(-c2cc(C(=O)Nc3ccc(S(=O)(=O)Nc4onc(C)c4C)cc3)c3ccccc3n2)cc1,-4.6,7.7,-4.7,-0.9,-17.5,0.6
CCOC(=O)c1nn(-c2ccc(F)cc2)c(=O)c(C#N)c1C,5.3,53.9*,-9.8,2.5,-11.2,0.4
Cc1ccc(C2NC(=O)c3ccccc3O2)cc1 (centres undefined),-4.1,5.5,-15.2,20.7,-9.0,18.8*
O=C(N/N=C/c1ccc([N+](=O)[O-])s1)C(O)c1ccccc1 (centres undefined),9.1,56.1*,-6.2,-8.1,-4.7,-0.2
Cc1ccc(C(C)C)c(OCC(=O)NS(=O)(=O)c2ccc(Cl)cc2)c1,-7.4,59.0*,-12.9,-3.7,-7.5,-0.3
Cc1cccc(NC(=O)c2ccccc2NC(=O)c2ccccc2)n1,-13.5,12.1,-21.6,0.3,-39.8,1.9
NS(=O)(=O)c1ccc(CCNC(=O)COC(=O)c2ccc([N+](=O)[O-])o2)cc1,-19.6,43.7*,-8.8,27.3,-8.9,1.1
O=c1[nH][nH]c(=O)c2cc([N+](=O)[O-])ccc12,-9.7,51.7*,-6.6,-1.0,-13.9,-0.4
SMILES,CHO-K1 Ca antag,OX1R antag-1,CHO parental Ca,M1 PAM parental,OX1R antag-2,M1 ag parental
O=C(Nc1ccccn1)c1cccs1,-17.0,4.1,-4.5,19.9,0.5,0.0
C=C1C(=O)[C@]23C[C@H]1CC[C@H]2[C@]1(C)[C@@H](OC(C)=O)CC[C@@](C)(C(=O)OC)[C@H]1C[C@@H]3OC(C)=O,-10.2,.,.,16.1,.,1.4
O=C1CCCN1CCCNc1nc(NCc2cccs2)nc2ccsc12,21.6,.,.,-11.5,.,55.8*
CC1CCCN(C(=O)COC(=O)CSc2ccc(C(N)=O)cc2[N+](=O)[O-])C1 (centres undefined),10.3,74.2*,-15.5,-4.4,-15.8,-0.1
N#Cc1c(NC(=S)NC(=O)c2ccccc2)sc2c1CCCC2,1.4,13.7,-11.7,19.7,-23.5,0.7
CN1C(=O)c2cccc3c(Br)ccc(c23)C1=O,-12.0,17.5,-7.4,15.8,-19.4,1.4
O=S(=O)(O)c1cc(O)c2c(O)c(N=Nc3cc(Cl)ccc3O)c(S(=O)(=O)O)cc2c1,-7.0,41.6,-8.6,15.5,-0.5,1.1
COCCNC(=O)C(c1ccc(O)cc1)N(Cc1ccccc1)C(=O)CCC(=O)Nc1ccccn1 (centres undefined),-7.2,15.3,-4.4,9.7,0.5,0.2
O=C(Nc1ccccc1F)c1ccc(-c2cccc([N+](=O)[O-])c2)o1,6.2,64.1*,-11.3,-4.7,-21.7,-0.3
O=S(=O)(c1ccc(N2CCCC2)cc1)C(F)(F)F,27.3*,30.5,40.0*,-12.7,-7.6,9.8
Cc1cc(-c2ccco2)c(C#N)c2nc3ccccc3n12,-18.3,100.2*,-6.5,14.8,-14.9,0.7
CCCNC(=O)C1(C)CCN(Cc2ccc(-n3ccnc3)cc2)C1 (centres undefined),-11.1,.,.,18.9,.,0.4
Fc1ccc(NC(=S)Nc2ccccc2OC(F)F)cc1Cl,21.7,10.2,-2.8,-9.4,-11.9,9.9
Cc1[nH]c(C)c(S(=O)(=O)N2CCN(c3ccccc3F)CC2)c1C(=O)N1CCCCC1,-5.1,1.8,-14.7,-14.5,-19.1,0.8
CCCCNC(=O)Cc1coc2ccc3ccccc3c12,27.3*,27.6,-22.8,-3.8,-27.8,-0.2
O=C(CSc1nc(-c2ccccc2)c(-c2ccccc2)[nH]1)Nc1ccc2c(c1)OCO2,3.4,50.4*,-15.7,6.9,5.2,0.0
O=C(Nc1cccc(C(F)(F)F)c1)c1cc(Br)cc2c1OCC2,-8.6,6.7,7.6,-13.0,-9.4,0.3
CN(C)c1cccc(/C=C(\C#N)c2ccccc2)c1,-14.4,17.8,37.8*,19.5,-23.3,0.8
Nn1c(SCC(=O)Nc2ccc(N3CCOCC3)cc2)nnc1-c1cccc(F)c1,-16.9,-1.1,-5.3,7.9,2.0,0.2
O=S(=O)(Nc1ccc(-n2cnnn2)cc1)c1ccccc1F,-6.7,7.3,-1.5,3.6,4.7,3.3
Cc1cccc2c(N=NC(=O)c3ccc(NS(=O)(=O)c4cccs4)cc3)c(O)[nH]c12,-15.2,39.6*,-3.5,8.0,14.1,0.2
CCc1ccc([C@@H]2C[C@H]3[C@@H](CN2S(=O)(=O)c2ccc(C)cc2)C(=O)C[C@@H](c2ccc(C)cc2)N3S(=O)(=O)c2ccc(C)cc2)cc1,-9.1,.,.,9.5,.,0.3
CCn1cc(C(=O)NCCCN(CC(C)C)CC(C)C)c(=O)c2cc(S(=O)(=O)N3CCOCC3)ccc21,-11.6,18.2,-10.5,14.0,-7.9,0.2
CCC(=O)Nc1ccc2nc3c(=O)[nH]c(=S)[nH]c3nc2c1,-14.3,65.1*,-0.7,1.0,-8.4,1.8

# Screening results: PubChem BioAssay, The Scripps Research Institute Molecular Screening Center
